Laboratory results published in article PMC9057764 (RSC Advances, 2020).
Entries after “also recorded” stand apart in the source; their conditions may differ. Read-outs that look alike come from different tables or passages of the source.

Experiments:
HCC-2998 [1] = assay: NCI five-dose screen, colon cancer; type: cell-based; details: Homo sapiens; for GI50: HCC 2998; for CC50: HCC 2998, read-out: LC50
Procedure, shortened: (§1)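 This was the NCI five-dose screen on the 60-cell-line human cancer panel, covering nine tumour types. It was given to compounds that met the single-dose criteria. GI50 is the concentration giving 50% growth inhibition, TGI the concentration giving 100% growth inhibition, and LC50 the concentration giving 50% lethality. MG-MID is the mean over all cell lines tested.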

SR [2] = assay: NCI five-dose screen, leukemia; type: cell-based; details: Homo sapiens
Procedure, shortened: as §1

K-562 [3] = assay: NCI five-dose screen, leukemia; type: cell-based; details: Homo sapiens, K562
Procedure, shortened: as §1

CCRF-CEM [4] = assay: NCI five-dose screen, leukemia; type: cell-based; details: Homo sapiens
Procedure, shortened: as §1

HT29 [5] = assay: NCI five-dose screen, colon cancer; type: cell-based; details: Homo sapiens, HT-29
Procedure, shortened: as §1

HCT-116 [6] = assay: NCI five-dose screen, colon cancer; type: cell-based; details: Homo sapiens; for GI50: HCT-116
Procedure, shortened: as §1

MOLT-4 [7] = assay: NCI five-dose screen, leukemia; type: cell-based; details: Homo sapiens
Procedure, shortened: as §1

panel of 60 cell lines = assay: NCI five-dose screen, whole panel; type: cell-based; details: Homo sapiens; for CC50: read-out: Median LC50 (MG-MID)
Procedure, shortened: as §1

HCT-15 [8] = assay: NCI five-dose screen, colon cancer; type: cell-based; details: Homo sapiens; for GI50: HCT-15
Procedure, shortened: as §1

HL-60 (TB) = assay: cells; details: Homo sapiens; for GI50: HL-60
60 cancer cell lines = assay: NCI single dose; type: cell-based, human; details: for GI% values, range over cell lines: 10 μM, range over the leukemia and colon cancer cell lines of Table 2; for inhibition at 10 µM: Homo sapiens, read-out: Mean percent growth inhibition (MPGI)
Procedure, shortened: (§2)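 This was the NCI primary screen: test compound at one concentration of 10 μM against the 60-cell-line human cancer panel, covering leukemia, NSCLC, melanoma, colon, CNS, ovarian, renal, prostate and breast lines. The read-out was percent growth inhibition for each cell line. Compounds meeting the threshold went on to the five-dose screen.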

SW-620 [9] = assay: NCI five-dose screen, colon cancer; type: cell-based; details: Homo sapiens; for GI50: SW-620
Procedure, shortened: as §1

COLO 205 = assay: NCI five-dose screen, colon cancer; type: cell-based; details: Homo sapiens; for GI50: COLO 205; for CC50: COLO 205, read-out: LC50
Procedure, shortened: as §1

p53 = assay: Gene expression by real time PCR in HepG2; type: cell-based; details: Homo sapiens, HepG2, 8 h, read-out: p53 expression, fold induction from untreated cells
Procedure, shortened: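 HepG2 cells treated with test compound; p53 transcript measured within a panel that also covered cdk1, caspase 3, topoII and txnrd1, and expressed relative to untreated cells. Values given as mean ± SEM of two independent experiments, with significance set at p < 0.05 versus untreated cells.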

SR [10] = assay: NCI single dose; type: cell-based; details: Homo sapiens, read-out: percent growth inhibition
Procedure, shortened: as §2

KM12 [11] = assay: NCI five-dose screen, colon cancer; type: cell-based; details: Homo sapiens; for GI50: KM12
Procedure, shortened: as §1

RPMI-8226 = assay: NCI five-dose screen, leukemia; type: cell-based; details: Homo sapiens; for GI50: RPMI-8226
Procedure, shortened: as §1

[12] = Cytotoxicity in normal cells; type: cell-based, human; details: human, WI-38 normal fibroblasts
Procedure, shortened: (§3)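 Normal human WI-38 fibroblasts were exposed to a concentration series of test compound, with doxorubicin as positive control and three wells per concentration. IC50 came from dose–response curves averaged over two parallel experiments and is given as mean ± SEM versus untreated cells. Selectivity index = WI-38 IC50 / median GI50 from the NCI cancer panel.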

[13] = test system: human normal fibroblasts (WI-38); assay: Cytotoxicity in normal cells; type: cell-based; details: SI = WI-38 IC50/median GI50
Procedure, shortened: as §3

[14] = test system: p38 mitogen-activated protein kinase (MAPK); assay: MAPK concentration in HepG2 cells, sandwich ELISA; type: cell-based; details: HepG2, IC50 concentrations, 8 hours, ELISA (Fig. 5C)
Procedure, shortened: (§4)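 HepG2 cells were treated with test compound, with doxorubicin as reference. Cellular p38 MAPK and Topo II protein concentrations were then measured with commercial sandwich ELISA kits. Each compound had three wells, and the experiment was run twice. Values are mean ± SEM, with significance tested against untreated cells.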

HT29 [15] = assay: NCI single dose; type: cell-based; details: Homo sapiens, HT-29, read-out: percent growth inhibition
Procedure, shortened: as §2

[16] = test system: topoisomerase II (topoII); assay: Gene expression by real time PCR in HepG2; type: cell-based; details: HepG2, approximate value in text
cleaved caspase-3 = assay: Active cleaved caspase 3 activity in HepG2 cells; type: cell-based; details: for effect on activity of cleaved active caspase 3: HepG2 (Fig. 5B)
[17] = test system: topoisomerase II (Topo II); assay: Topo II concentration in HepG2 cells, sandwich ELISA; type: cell-based; details: HepG2, IC50 concentrations, 8 hours, ELISA (Fig. 5A)
Procedure, shortened: as §4

[18] = test system: cyclin-dependent kinase 1 (cdk1); assay: Gene expression by real time PCR in HepG2; type: cell-based; details: HepG2, approximate value in text
HCC-2998 [19] = assay: NCI single dose; type: cell-based; details: Homo sapiens, HCC 2998, read-out: percent growth inhibition
Procedure, shortened: as §2

MOLT-4 [20] = assay: NCI single dose; type: cell-based; details: Homo sapiens, MOLT-4, read-out: percent growth inhibition
Procedure, shortened: as §2

HCT-15 [21] = assay: NCI single dose; type: cell-based; details: Homo sapiens, HCT-15, read-out: percent growth inhibition
Procedure, shortened: as §2

KM12 [22] = assay: NCI single dose; type: cell-based; details: Homo sapiens, KM12, read-out: percent growth inhibition
Procedure, shortened: as §2

CCRF-CEM [23] = assay: NCI single dose; type: cell-based; details: Homo sapiens, read-out: percent growth inhibition
Procedure, shortened: as §2

SW-620 [24] = assay: NCI single dose; type: cell-based; details: Homo sapiens, SW-620, read-out: percent growth inhibition
Procedure, shortened: as §2

HCT-116 [25] = assay: NCI single dose; type: cell-based; details: Homo sapiens, HCT-116, read-out: percent growth inhibition
Procedure, shortened: as §2

K-562 [26] = assay: NCI single dose; type: cell-based; details: Homo sapiens, K562, read-out: percent growth inhibition
Procedure, shortened: as §2

COc1ccc(-c2ccc(-c3ccc(C(=N)N)nc3)s2)cc1.Cl [Compound 4a, 5-[5-(4-Methoxyphenyl)thiophen-2-yl]picolinamidine hydrochloride salt]
GI50 (HCC-2998 [1]): 1820 nM | CC50 (HCC-2998 [1]): 6380 nM | GI50 (SR [2]): 340 nM | GI50 (K-562 [3]): 1090 nM | GI50 (CCRF-CEM [4]): 1430 nM | GI50 (HT29 [5]): 880 nM | GI50 (HCT-116 [6]): 1620 nM | GI50 (MOLT-4 [7]): 1900 nM | GI50 (panel of 60 cell lines; read-out: Median GI50 (MG-MID)): 1620 nM | CC50 (panel of 60 cell lines): 8120 nM | GI50 (HCT-15 [8]): 1270 nM | CC50 (HCT-15 [8]; HCT-15, read-out: LC50): 5710 nM | GI50 (HL-60 (TB)): 1780 nM | GI% values, range over cell lines (60 cancer cell lines): −7.17 to −86.03% | inhibition at 10 µM (60 cancer cell lines): -28.8% | GI50 (SW-620 [9]): 430 nM | CC50 (SW-620 [9]; SW-620, read-out: LC50): 4980 nM | GI50 (COLO 205): 1890 nM | CC50 (COLO 205): 8130 nM | fold induction at 0.1 µM (p53): 1.19 ± 0.43 | inhibition at 10 µM (SR [10]): 99.7% | GI50 (KM12 [11]): 1810 nM | CC50 (KM12 [11]; KM12, read-out: LC50): 6030 nM | GI50 (RPMI-8226): 2130 nM | IC50 at 48 h [12]: 21100 ± 3100 nM | selectivity index (SI) [13]: 13.0

COc1ccc(-c2ccc(-c3ccc(C(=N)N)nc3)s2)cc1Cl.Cl [Compound 4b, 5-[5-(3-Chloro-4-methoxyphenyl)thiophen-2-yl]picolinamidine hydrochloride salt]
GI50 (HCC-2998 [1]): 1860 nM | GI50 (SR [2]): 580 nM | GI50 (K-562 [3]): 900 nM | GI50 (CCRF-CEM [4]): 1180 nM | GI50 (HT29 [5]): 1350 nM | GI50 (HCT-116 [6]): 1820 nM | GI50 (MOLT-4 [7]): 1720 nM | GI50 (panel of 60 cell lines; read-out: Median GI50 (MG-MID)): 1730 nM | CC50 (panel of 60 cell lines): 8310 nM | GI50 (HCT-15 [8]): 1570 nM | GI50 (HL-60 (TB)): 1660 nM | effect on concentration of MAPK protein [14]: significant reduction | GI% values, range over cell lines (60 cancer cell lines): −7.17 to −86.03% | inhibition at 10 µM (60 cancer cell lines): -19.9% | GI50 (SW-620 [9]): 1790 nM | inhibition at 10 µM (HT29 [15]): 97.5% | GI50 (COLO 205): 1940 nM | magnitude of downregulation of topoII expression [16]: ~50% | effect on activity of cleaved active caspase 3 (cleaved caspase-3): devoid of any effect | effect on concentration of Topo II protein [17]: significant reduction; also recorded: significantly downregulate | fold induction at 0.1 µM (p53): 1.03 ± 0.08 | GI50 (KM12 [11]): 1810 nM | GI50 (RPMI-8226): 2250 nM | magnitude of downregulation of cdk1 expression [18]: ~50% | IC50 at 48 h [12]: 23700 ± 2500 nM | selectivity index (SI) [13]: 13.7

COc1cccc2c1C(=O)c1c(O)c3c(c(O)c1C2=O)C[C@@](O)(C(=O)CO)C[C@@H]3O[C@H]1C[C@H](N)[C@H](O)[C@H](C)O1 [Dox, Doxorubicin, reference compound]
effect on concentration of Topo II protein [17]: significantly downregulate | fold induction at 0.1 µM (p53): 3.14 ± 0.81 | IC50 at 48 h [12]: 2900 ± 800 nM

COc1cc(-c2ccc(-c3ccc(C(=N)N)nc3)s2)cc(OC)c1OC.Cl [Compound 4c, 5-[5-(3,4,5-Trimethoxyphenyl)thiophen-2-yl]picolinamidine hydrochloride salt]
GI50 (HCC-2998 [1]): 2000 nM | CC50 (HCC-2998 [1]): 7610 nM | GI50 (SR [2]): 2480 nM | GI50 (K-562 [3]): 1390 nM | inhibition at 10 µM (HCC-2998 [19]): 87.9% | GI50 (CCRF-CEM [4]): 2490 nM | inhibition at 10 µM (MOLT-4 [20]): 76.2% | GI50 (HT29 [5]): 1370 nM | inhibition at 10 µM (HCT-15 [21]): 78.6% | GI50 (HCT-116 [6]): 1470 nM | CC50 (HCT-116 [6]; HCT-116, read-out: LC50): 5600 nM | GI50 (MOLT-4 [7]): 2530 nM | GI50 (panel of 60 cell lines; read-out: GI50, range over cell lines): 1370 to 2780 nM | GI50 (panel of 60 cell lines; read-out: Median GI50 (MG-MID)): 2390 nM | CC50 (panel of 60 cell lines): 19500 nM | inhibition at 10 µM (KM12 [22]): 50.9% | GI50 (HCT-15 [8]): 2180 nM | GI50 (HL-60 (TB)): 1870 nM | CC50 (HL-60 (TB); HL-60, read-out: LC50): 9440 nM | effect on concentration of MAPK protein [14]: significant reduction | GI% values, range over cell lines (60 cancer cell lines): 50.93 to 99.05% | inhibition at 10 µM (60 cancer cell lines): 52.6% | GI50 (SW-620 [9]): 2090 nM | inhibition at 10 µM (HT29 [15]): 85.8% | GI50 (COLO 205): 1600 nM | CC50 (COLO 205): 6660 nM | inhibition at 10 µM (CCRF-CEM [23]): 89.1% | magnitude of downregulation of topoII expression [16]: ~70% | inhibition at 10 µM (SW-620 [24]): 70.8% | effect on activity of cleaved active caspase 3 (cleaved caspase-3): devoid of any effect | increase in cleaved caspase 3 enzyme activity (cleaved caspase-3; HepG2, did not achieve statistical significance (Fig. 5B)): ~60% | inhibition at 10 µM (HCT-116 [25]): 99% | effect on concentration of Topo II protein [17]: significant reduction; also recorded: significantly downregulate | fold induction at 0.1 µM (p53): 1.18 ± 0.1 | inhibition at 10 µM (SR [10]): 93.7% | GI50 (KM12 [11]): 2780 nM | GI50 (RPMI-8226): 1670 nM | CC50 (RPMI-8226; RPMI-8226, read-out: LC50): 9400 nM | magnitude of downregulation of cdk1 expression [18]: ~70% | IC50 at 48 h [12]: 51300 ± 9000 nM | selectivity index (SI) [13]: 21.5 | inhibition at 10 µM (K-562 [26]): 94.4%
